This excerpt belongs to a sample that is enriched for hits.
CHOP UPR activ: activators of apoptotic arm of unfolded protein response (CHOP); 330,000 tested, 0.34% active; activation, % at 10 µM; CHO-CHOP luciferase reporter, UPR activation, luminescence; percent of tunicamycin response over DMSO baseline;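 active = at 10 µM dose, activation of 40% or more, normalized to positive control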
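Test system: CHO CHOP reporter cells. Input: 500 CHO-CHOP cells per well. Medium: F12 with 10% FBS. Technique: luciferase luminescence. Measure: percent activation relative to tunicamycin control. Dosing: 10 µM compound, 0.5% DMSO. Timing: 16-18 h cell attachment, then 6 h compound exposure, 37 °C.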
CHOP inh: blocks CHOP induction under ER stress | CHO-K1 CHOP-promoter luciferase, tunicamycin-induced, 15-18 h | inhibition, % at 10 µM | 220,000 tested, 3.8% active | AID 2732;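 active = compounds that reduced the stress-induced luciferase reporter signal by more than about 70% of percent inhibition, limit read from the data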
UPR XBP1 act: activators of adaptive arm of unfolded protein response (XBP1) | CHO-XBP1 luciferase reporter, IRE1-XBP1 UPR activation, luminescence; percent of tunicamycin response, DMSO as zero | activation, % at 20 µM | 330,000 tested, 0.33% active;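 active = versus positive control, 20 µM dose yields 30% or more activation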
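incubation = overnight seeding at 37 °C, 6 h compound treatment at 37 °C | assay system = CHO-XBP1 cells stably carrying IRE1-XBP1-driven luciferase reporter | input = 1000 cells per well | detection = luciferase luminescence | dosing = single point, 20 µM final compound, 1% DMSO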
Fh CTSL1 inh: counter-screen for PFM18AAP inhibitors: inhibitors of F. hepatica cathepsin L1; recombinant F. hepatica cathepsin L1, Z-Leu-Arg-MCA fluorescence; inhibition, % at 5.96 µM; 300,000 tested, 0.49% active; AID 1906;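 active = inhibition above the mean of all tested compounds plus 3 SD, set per screening campaign, cut at about 17% in these data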
UCH37 DUB inh: human UCH37 deubiquitinating enzyme inhibition; Q9Y5K5; purified proteasome/UCH37, Ub-AMC cleavage fluorescence; inhibition, % (no concentration beside the values); 330,000 tested, 0.33% active;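 active = mean inhibition over replicate wells above about 20%, limit read from the data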
Target sequence (Q9Y5K5 whole entry, looked up): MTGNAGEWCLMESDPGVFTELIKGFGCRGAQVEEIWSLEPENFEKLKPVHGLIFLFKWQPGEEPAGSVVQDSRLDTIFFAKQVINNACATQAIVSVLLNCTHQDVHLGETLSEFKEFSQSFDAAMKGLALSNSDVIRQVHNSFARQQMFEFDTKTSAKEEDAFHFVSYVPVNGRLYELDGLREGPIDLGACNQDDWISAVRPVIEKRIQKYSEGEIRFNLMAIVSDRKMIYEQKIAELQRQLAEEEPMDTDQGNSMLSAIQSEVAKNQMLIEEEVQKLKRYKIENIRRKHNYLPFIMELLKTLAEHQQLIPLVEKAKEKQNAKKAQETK
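Schedule: 30 min plus 25 min, room temperature / Material: human UCH37 within purified proteasomes / Technique: AMC fluorescence intensity at 355/460 nm / Buffer or medium: pH 7.4 Tris-HCl (50 mM) with ovalbumin, ATP-MgCl2, DTT / Controls: wells without proteasome as full block, compound-free enzyme plus substrate as uninhibited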
CHOP inh conf: confirmation of CHOP induction inhibitors; CHO-CHOP promoter luciferase reporter, tunicamycin-induced, luminescence; AID 504437; 2,100 tested, 45% active; inhibition, % at 10 µM; shares compounds with CHOP inh;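 active = mean of three repeat readings of reporter signal inhibition above a set limit, cut at about 70% in these data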
Of the large screens only hits and unclear results are named; the others gave an inactive call (follow-up assays come after a bar, where shown).

CCOc1ccc(-c2nc(CSCC(=O)NCc3ccco3)c(C)o2)cc1	CHOP inh 106 | CHOP inh conf 118
Cc1oc(=O)c(NC(=O)c2ccc(Cl)cc2)cc1C(=O)c1ccccc1	CHOP inh 106, Fh CTSL1 inh 19 | CHOP inh conf inactive
CC(=NNC(=O)c1ccc(O)cc1)c1cccc([N+](=O)[O-])c1	none (no result: CHOP UPR activ, CHOP inh, UPR XBP1 act, Fh CTSL1 inh)
CC(C)c1ccc2c(c1)C1(NN=C(c3ccccc3)S1)C(=O)N2 (stereo unspecified)	CHOP inh 105 | CHOP inh conf 106
O=C(CON=Cc1ccc(OC(F)F)cc1)N1CCc2ccccc21	none (no result: CHOP UPR activ, CHOP inh, UPR XBP1 act, Fh CTSL1 inh)
c1ccc(Cn2cnc3ccccc32)cc1	none
CCOC(=O)CCCCC(=O)c1[nH]c(=O)[nH]c1CSc1nnc2c3cc(Br)ccc3n(C)c2n1	CHOP inh 103 | CHOP inh conf inactive
Cc1ccc(S(=O)(=O)n2nc(OC(=O)c3ccccc3C)cc2N)cc1	none (no result: CHOP inh)
COc1cc(/C=N/N(C)c2ccccc2)cc(Cl)c1O	CHOP inh 97 (no result: UCH37 DUB inh) | CHOP inh conf inactive
Nc1cccc(Nc2nc(OC(C(F)(F)F)C(F)(F)F)nc(OC(C(F)(F)F)C(F)(F)F)n2)c1	CHOP inh 100 | CHOP inh conf 117
O=c1oc2ccccc2n1Cc1ccccc1F	none (no result: CHOP inh)
Cc1ccc(NCc2n[nH]c(=S)n2Cc2ccccc2)cc1Cl	CHOP inh 100 (no result: CHOP UPR activ, UPR XBP1 act, Fh CTSL1 inh) | CHOP inh conf inactive
CCOC(=O)C(C(C)=NNC(=O)C1CC1c1ccccc1)C(C)C (stereo unspecified)	none (no result: CHOP UPR activ, CHOP inh, UPR XBP1 act, Fh CTSL1 inh)
CN(C)c1ccc(C=NNC(=O)CCCCCNC(=O)c2ccccc2)cc1	none (no result: CHOP UPR activ, CHOP inh, UPR XBP1 act, Fh CTSL1 inh)
Cc1ccc(C=NNC(=O)c2cc3c(s2)CCCC3)o1	none (no result: CHOP UPR activ, CHOP inh, UPR XBP1 act, Fh CTSL1 inh)
COc1ccccc1/C=C/C=NNC(=O)CN1CCN(S(=O)(=O)c2ccc(C)cc2)CC1	none (no result: CHOP UPR activ, CHOP inh, UPR XBP1 act, Fh CTSL1 inh)
CC(C)(C)c1nnc(N/N=C/c2cc(Br)ccc2O)n(N)c1=O	CHOP inh 106 (no result: CHOP UPR activ, UPR XBP1 act, UCH37 DUB inh) | CHOP inh conf 118
CCN1CC(C)C(O)(c2ccccc2)CC1C (stereo unspecified)	none
CCOC(=O)CCCCC(=O)c1[nH]c(=O)[nH]c1CSc1nc(C)cc(C)n1	none
O=[N+]([O-])c1ccccc1C1Nc2cccc3cccc(c23)N1	CHOP inh 106 | CHOP inh conf inactive
Cc1ccc(N2CC(C(=O)OCC(=O)c3c(N)n(CC(C)C)c(=O)n(C)c3=O)CC2=O)cc1 (stereo unspecified)	none (no result: CHOP inh)
COc1ccc(C=NNC(=S)Nc2ccccc2)cc1COc1ccccc1F	none (no result: CHOP UPR activ, CHOP inh, UPR XBP1 act, Fh CTSL1 inh)
CCOC(=O)c1cc([N+](=O)[O-])c([N+](=O)[O-])cc1NC(C)=O	CHOP inh 107 (no result: CHOP UPR activ, UPR XBP1 act) | CHOP inh conf 91
O=c1cc(-c2ccc(Cl)cc2)oc(=O)[nH]1	none
O=C(O)c1cccc(COc2ccc(CO)cc2Cl)c1	CHOP inh 97 | CHOP inh conf 121
CC(C)=CCc1c(O)ccc(C(=O)Cc2ccccc2)c1O	CHOP inh 106 (no result: UCH37 DUB inh) | CHOP inh conf inactive
Cc1cc[n+](-c2[nH]c(=O)sc2C=N/N=C(\[O-])c2ccccc2)cc1C	none (no result: CHOP UPR activ, CHOP inh, UPR XBP1 act, Fh CTSL1 inh)
O=C(Nc1ccc(F)c(Cl)c1)Nc1csc2ccccc12	CHOP inh 99 | CHOP inh conf inactive
O=S(=O)(Nc1cc(Sc2cccc3cccnc23)c(O)c2ccccc12)c1ccc(F)cc1	CHOP inh 107 (no result: CHOP UPR activ, UPR XBP1 act) | CHOP inh conf 108
Cc1ccc(-c2nc(N)sc2-c2ccc(C)cc2)cc1	CHOP inh 97 (no result: CHOP UPR activ, UPR XBP1 act, Fh CTSL1 inh) | CHOP inh conf 114
O=c1[nH]c(NCCO)nc2c1C1(CCCCC1)Cc1ccccc1-2	CHOP inh 99 | CHOP inh conf inactive
CCOc1cc(NC(=S)NCC(C)C)c(OCC)cc1NC(=O)c1cccs1	CHOP inh 100 | CHOP inh conf 100
Cc1ccsc1C=NN1CCN(c2ccccc2)CC1	none (no result: CHOP UPR activ, CHOP inh, UPR XBP1 act, Fh CTSL1 inh)
CC(C)Cn1c(N)c(C(=O)COC(=O)C2CCCCC2)c(=O)n(C)c1=O	CHOP inh 100 | CHOP inh conf 78
COc1ccc(OCc2cccc(C(=O)O)c2)cc1	CHOP inh 105 | CHOP inh conf 126
O=C1CC(C(=O)Nc2ccc(Cl)c(Cl)c2)S/C(=N\N=C\c2ccco2)N1 (stereo unspecified)	CHOP inh 100 (no result: UCH37 DUB inh) | CHOP inh conf inactive
O=C(Nc1nc(NC(=O)c2ccco2)n(-c2ccccc2)n1)c1ccccc1	CHOP inh 106 | CHOP inh conf inactive
O=C(NN=Cc1cc(Br)cs1)c1ccc2c(c1)OCCO2	none (no result: CHOP UPR activ, CHOP inh, UPR XBP1 act, Fh CTSL1 inh)
CCC(=O)N1N=C(c2c(-c3ccccc3)c3cc(Cl)ccc3[nH]c2=O)CC1c1ccco1 (stereo unspecified)	CHOP inh 103 | CHOP inh conf 116
Nc1nc(Br)c2c(F)cccc2c1-c1ccccc1	none (no result: UCH37 DUB inh)
O=C(OCC(F)(F)F)c1cccc(COc2ccc3ccccc3c2)c1	CHOP inh 97 | CHOP inh conf 116
N#C/C(=C\c1cccc(Cl)c1)C(=O)c1ccccc1	none (no result: Fh CTSL1 inh, UCH37 DUB inh)
N#CC(C#N)=C1C=CC=CN1/C(=C\c1ccccc1Cl)C(=O)c1ccccc1	CHOP inh 107 (no result: CHOP UPR activ, UPR XBP1 act) | CHOP inh conf 125
Cc1cccc(C=Nn2c(C)nnc2C)c1	none (no result: CHOP UPR activ, CHOP inh, UPR XBP1 act, Fh CTSL1 inh)
Cc1cc(N)ccc1NC(=O)c1ccccc1	none
COC(=O)c1ccc2c(=O)n(CCCCCC(=O)N3CCN(c4ccccc4)CC3)c(=O)[nH]c2c1	CHOP inh 105 | CHOP inh conf 113
CCOC(=O)c1c(NC(=O)COC(=O)c2cnccn2)sc(C(=O)NC)c1C	none (no result: CHOP inh, UCH37 DUB inh)
COCc1cc(C)nc(NN=Cc2ccc(-c3ccc(Cl)cc3[N+](=O)[O-])o2)c1C#N	none (no result: CHOP UPR activ, CHOP inh, UPR XBP1 act, Fh CTSL1 inh)
